This note sets out measurements from ChEMBL document CHEMBL4732243, “Design, synthesis, and structure activity relationship analysis of new betulinic acid derivatives as potent HIV inhibitors” (Eur J Med Chem, 2021).

Data set [1] deals with Human immunodeficiency virus 1. Briefly: Potency index, ratio of IC50 for bevirimat to IC50 for test compound for antiviral activity against HIV-1 NL4-3 infected in human MT4 cells assessed as reduction in p24 gag protein incubated for 4 days by ELISA. Format: functional. The note with it: time 4 day. In outline:
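MT-4 cells infected with HIV-1 NL4-3 at MOI 0.01 and cultured with the test compounds. Bevirimat was run in parallel as the reference control. Supernatant p24 was measured on day 4 post-infection by antigen-capture ELISA. IC50 is the concentration that inhibits NL4-3 replication by 50%. The index is the bevirimat IC50 divided by the test-compound IC50.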

The subject of another data set is MT4. Description: Cytotoxicity against human MT4 cells assessed as reduction in cell viability incubated for 2 days by CytoTox-Glo cytotoxicity assay. Format: cell-based. The following applies: mt4, 48 h, time 2 day. In outline: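 Mock-infected MT-4 cells cultured 2 days with a range of compound concentrations. Viability measured by CytoTox-Glo, following the kit protocol, as percent viable cells. CC50 is the concentration giving a 50% reduction in cell viability.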

The subject of data set [2] is Human immunodeficiency virus 1. Briefly: Antiviral activity against HIV-1 NL4-3 infected in human MT4 cells assessed as reduction in p24 gag protein incubated for 4 days by ELISA. Format: functional, organism-based. The note with it: Human immunodeficiency virus 1, NL4-3, MT4, 96 h. In outline: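 MT-4 cells infected with HIV-1 NL4-3 at MOI 0.01, serial compound concentrations, in 96-well format. Supernatant p24 antigen measured by capture ELISA on day 4 post-infection. IC50 is the concentration that inhibits NL4-3 replication by 50%. Bevirimat run in parallel as the reference.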
A general note: An ELISA detects its analyte on a solid surface through an enzyme-linked reagent.

As a reminder, the CC50 is the concentration giving 50% cytotoxicity.

As to `C=C(C)[C@@H]1CC[C@]2(C(=O)N3CCN(C(=O)/C=C/c4ccc(O)c(O)c4)CC3)CC[C@]3(C)[C@H](CC[C@@H]4[C@@]5(C)CC[C@H](OC(=O)CC(C)(C)C(=O)O)C(C)(C)[C@@H]5CC[C@]43C)[C@@H]12`, the “Ratio IC50” value in data set [1] stood at 2. Besides, the CC50 in the data set on MT4 was over 2000 nM.

On to `C=C(C)[C@@H]1CC[C@]2(C(=O)N3CCN(C(=O)/C=C/c4ccc5c(c4)OCO5)CC3)CC[C@]3(C)[C@H](CC[C@@H]4[C@@]5(C)CC[C@H](OC(=O)CC(C)(C)C(=O)O)C(C)(C)[C@@H]5CC[C@]43C)[C@@H]12`, for which the “Ratio IC50” value in data set [1] came out at 2. In addition, the cytotoxic concentration (CC50) with MT4 is over 2000 nM.

For the molecule `C=C(C)[C@@H]1CC[C@]2(C(=O)NCCCNC(=O)/C=C/c3ccc4c(c3)OCO4)CC[C@]3(C)[C@H](CC[C@@H]4[C@@]5(C)CC[C@H](OC(=O)CC(C)(C)C(=O)O)C(C)(C)[C@@H]5CC[C@]43C)[C@@H]12`, the CC50 in the data set with MT4 was over 2000 nM. The IC50 in data set [2] (read-out: IC50) and in data set [2] (read-out: pIC50 (converted)) was 17 nM in each case.

Take `C=C(C)[C@@H]1CC[C@]2(C(=O)OCCCNc3nccs3)CC[C@]3(C)[C@H](CC[C@@H]4[C@@]5(C)CC[C@H](OC(=O)CC(C)(C)C(=O)O)C(C)(C)[C@@H]5CC[C@]43C)[C@@H]12`: the CC50 with MT4 is over 2000 nM. For the same molecule, the IC50 in data set [2] (read-out: IC50) was 39 nM; in data set [2] (read-out: pIC50 (converted)), 38.9 nM.

Regarding `C=C(C)[C@@H]1CC[C@]2(C(=O)N3CCN(CCCCC(=O)N4CCN(c5cc(NCc6ccccc6)ncn5)CC4)CC3)CC[C@]3(C)[C@H](CC[C@@H]4[C@@]5(C)CC[C@H](OC(=O)CC(C)(C)C(=O)O)C(C)(C)[C@@H]5CC[C@]43C)[C@@H]12`, in the data set with MT4, the CC50 is over 2000 nM. For the same molecule, in data set [2] (read-out: IC50), the IC50 is 12 nM.

As for `C=C(C)[C@@H]1CC[C@]2(C(=O)OCCCOC(=O)/C=C/c3ccc(OC)cc3)CC[C@]3(C)[C@H](CC[C@@H]4[C@@]5(C)CC[C@H](OC(=O)CC(C)(C)C(=O)O)C(C)(C)[C@@H]5CC[C@]43C)[C@@H]12`, the cytotoxic concentration (CC50) in the data set with MT4 is over 2000 nM. Also, the IC50 in data set [2] (read-out: IC50) was 850 nM; in data set [2] (read-out: pIC50 (converted)), 851 nM.

In the case of `C=C(C)[C@@H]1CC[C@]2(C(=O)N3CCN(C(=O)/C=C/c4ccc(OCOC)c(OC)c4)CC3)CC[C@]3(C)[C@H](CC[C@@H]4[C@@]5(C)CC[C@H](OC(=O)CC(C)(C)C(=O)O)C(C)(C)[C@@H]5CC[C@]43C)[C@@H]12`, the “Ratio IC50” value in data set [1] turned out to be 2. The CC50 with MT4 was over 2000 nM. Further, the IC50 is 25 nM in data set [2] (read-out: IC50) and 25.1 nM in data set [2] (read-out: pIC50 (converted)).

As to `C=C(C)[C@@H]1CC[C@]2(C(=O)N3CCN(C(=O)/C=C/c4ccc(O)c(OC)c4)CC3)CC[C@]3(C)[C@H](CC[C@@H]4[C@@]5(C)CC[C@H](OC(=O)CC(C)(C)C(=O)O)C(C)(C)[C@@H]5CC[C@]43C)[C@@H]12`, in data set [1], the “Ratio IC50” value came to 2. The CC50 with MT4 was over 2000 nM. The IC50 in data set [2] (read-out: IC50) is 18 nM; in data set [2] (read-out: pIC50 (converted)), 18.2 nM.

As to `C=C(C)[C@@H]1CC[C@]2(C(=O)N3CCN(C(=O)CC(C)(C)C(=O)O)CC3)CC[C@]3(C)[C@H](CC[C@@H]4[C@@]5(C)CC[C@H](ON6CCN(C(=O)CC(C)(C)C(=O)O)CC6)C(C)(C)[C@@H]5CC[C@]43C)[C@@H]12`, the CC50 in the data set with MT4 is over 2000 nM. The IC50 is 14 nM in data set [2] (read-out: IC50) and 14.1 nM in data set [2] (read-out: pIC50 (converted)).

Regarding `C=C(C)[C@@H]1CC[C@]2(C(=O)N3CCN(C(=O)CCC(=O)Nc4nccs4)CC3)CC[C@]3(C)[C@H](CC[C@@H]4[C@@]5(C)CC[C@H](OC(=O)CC(C)(C)C(=O)O)C(C)(C)[C@@H]5CC[C@]43C)[C@@H]12`, the CC50 in the data set on MT4 was over 2000 nM. Also, the IC50 is 40 nM in data set [2] (read-out: IC50) and 39.8 nM in data set [2] (read-out: pIC50 (converted)).

Regarding `C=C(C)[C@@H]1CC[C@]2(C(=O)OCCCN3CCN(c4cc(NCc5ccccc5)ncn4)CC3)CC[C@]3(C)[C@H](CC[C@@H]4[C@@]5(C)CC[C@H](OC(=O)CC(C)(C)C(=O)O)C(C)(C)[C@@H]5CC[C@]43C)[C@@H]12`, in the data set on MT4, the CC50 is over 2000 nM. For the same molecule, the IC50 in data set [2] (read-out: IC50) was determined as 430 nM.

For `C=C(C)[C@@H]1CC[C@]2(C(=O)N3CCNCC3)CC[C@]3(C)[C@H](CC[C@@H]4[C@@]5(C)CC[C@H](Oc6ccc(O)c(O)c6)C(C)(C)[C@@H]5CC[C@]43C)[C@@H]12`, the half-maximal cytotoxic concentration (CC50) with MT4 was over 2000 nM. For the same molecule, the IC50 in data set [2] (read-out: IC50) and in data set [2] (read-out: pIC50 (converted)) was 490 nM throughout.
